Columns and labels:
[1] = system: MDA-MB-231; test: Antiproliferative activity against human MDA-MB-231 cells after 72 hrs by MTT assay; assay type: functional, cell-based; conditions: MDA-MB-231, 72 h
In short: (§1)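 RPMI-1640 with 10% fetal calf serum, 37 °C, 5% CO₂, 95% humidity. Cells seeded at 5.0 × 10³/well and grown 24 h, then exposed 72 h to a range of compound concentrations. MTT (5 mg/ml solution) added for a further 4 h at 37 °C. Formazan crystals dissolved and absorbance read at 570 nm. Each compound tested three times per cell line. IC50 reported as mean ± SD of three independent experiments.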

[2] = system: BGC-823; test: Antiproliferative activity against human BGC823 cells after 72 hrs by MTT assay; assay type: functional, cell-based; conditions: BGC-823, 72 h; in short: as §1
[3] = target: T1, RAF proto-oncogene serine/threonine-protein kinase (Homo sapiens, UniProt P04049); test: Inhibition of C-Raf kinase-mediated phosphorylation of Mek using [33P]gammaATP after 20 mins by scintillation counting
In short: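 The reaction was started with [γ-³³P]ATP (about 500 cpm/pmol) and run 20 min at 30 °C. It was then spotted onto a phosphocellulose mat, washed in 1% phosphoric acid, and counted by scintillation.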

[4] = system: SMMC-7721; test: Antiproliferative activity against human SMMC7721 cells after 72 hrs by MTT assay; assay type: functional, cell-based; conditions: SMMC-7721, 72 h; in short: as §1
[5] = target: Focal adhesion kinase 1 (Homo sapiens) (UniProt Q05397); test: Inhibition of PTK2 at 10 uM
[6] = Inhibition of Abl at 10 uM
[7] = target: Fibroblast growth factor receptor 1 (Homo sapiens) (UniProt P11362); test: Inhibition of FGFR1 at 10 uM
[8] = target: Vascular endothelial growth factor receptor 2 (Homo sapiens) (UniProt P35968); test: Inhibition of KDR at 10 uM
[9] = target: Serine/threonine-protein kinase PLK1 (Homo sapiens) (UniProt P53350); test: Inhibition of PLK1 at 10 uM
[10] = target: RAC-alpha serine/threonine-protein kinase (Homo sapiens) (UniProt P31749); test: Inhibition of AKT1 at 10 uM
[11] = target: Macrophage colony-stimulating factor 1 receptor (Homo sapiens) (UniProt P07333); test: Inhibition of FMS at 10 uM
[12] = target: Mast/stem cell growth factor receptor Kit (Homo sapiens) (UniProt P10721); test: Inhibition of c-KIT at 10 uM
[13] = target: Tyrosine-protein kinase JAK2 (Homo sapiens) (UniProt O60674); test: Inhibition of JAK2 at 10 uM
[14] = target: T1, RAF proto-oncogene serine/threonine-protein kinase; test: Inhibition of c-Raf at 10 uM
[15] = target: Angiopoietin-1 receptor (Homo sapiens) (UniProt Q02763); test: Inhibition of TIE2 at 10 uM
[16] = target: Hepatocyte growth factor receptor (Homo sapiens) (UniProt P08581); test: Inhibition of c-MET at 10 uM
[17] = target: Platelet-derived growth factor receptor alpha (Homo sapiens) (UniProt P16234); test: Inhibition of PDGFRalpha at 10 uM
[18] = target: Tyrosine-protein kinase Fyn (Homo sapiens) (UniProt P06241); test: Inhibition of FYN at 10 uM
[19] = target: Cyclin-dependent kinase 2 (Homo sapiens) (UniProt P24941); test: Inhibition of CDK2 at 10 uM
[20] = target: Tyrosine-protein kinase SYK (Homo sapiens) (UniProt P43405); test: Inhibition of SYK at 10 uM
[21] = target: Inhibitor of nuclear factor kappa-B kinase subunit beta (Homo sapiens) (UniProt O14920); test: Inhibition of IKKbeta at 10 uM
[22] = target: Receptor-type tyrosine-protein kinase FLT3 (Homo sapiens) (UniProt P36888); test: Inhibition of FLT3 at 10 uM
[23] = target: Vascular endothelial growth factor receptor 2 (Homo sapiens) (UniProt P35968); test: Inhibition of VEGFR2 at 10 uM
[24] = Inhibition of PKA at 10 uM

T1 sequence (P04049 whole entry): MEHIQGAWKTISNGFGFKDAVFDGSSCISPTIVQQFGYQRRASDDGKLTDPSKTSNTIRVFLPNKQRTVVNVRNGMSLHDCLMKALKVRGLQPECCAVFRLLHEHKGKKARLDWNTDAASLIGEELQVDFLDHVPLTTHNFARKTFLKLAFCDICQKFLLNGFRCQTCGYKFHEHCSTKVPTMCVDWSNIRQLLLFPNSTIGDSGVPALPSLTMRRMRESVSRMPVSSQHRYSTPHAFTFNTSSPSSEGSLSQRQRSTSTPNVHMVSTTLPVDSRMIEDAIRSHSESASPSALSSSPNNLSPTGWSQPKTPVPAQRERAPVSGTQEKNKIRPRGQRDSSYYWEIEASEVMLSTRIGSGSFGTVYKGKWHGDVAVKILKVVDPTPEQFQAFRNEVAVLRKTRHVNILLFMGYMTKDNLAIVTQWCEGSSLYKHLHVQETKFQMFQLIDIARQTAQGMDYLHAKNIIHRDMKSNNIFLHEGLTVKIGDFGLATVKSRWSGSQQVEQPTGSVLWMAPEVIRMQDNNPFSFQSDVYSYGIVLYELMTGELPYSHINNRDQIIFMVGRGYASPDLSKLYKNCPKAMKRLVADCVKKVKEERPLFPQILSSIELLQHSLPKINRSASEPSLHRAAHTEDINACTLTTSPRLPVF
Sequence of Vascular endothelial growth factor receptor 2 (Homo sapiens) (P35968 whole entry): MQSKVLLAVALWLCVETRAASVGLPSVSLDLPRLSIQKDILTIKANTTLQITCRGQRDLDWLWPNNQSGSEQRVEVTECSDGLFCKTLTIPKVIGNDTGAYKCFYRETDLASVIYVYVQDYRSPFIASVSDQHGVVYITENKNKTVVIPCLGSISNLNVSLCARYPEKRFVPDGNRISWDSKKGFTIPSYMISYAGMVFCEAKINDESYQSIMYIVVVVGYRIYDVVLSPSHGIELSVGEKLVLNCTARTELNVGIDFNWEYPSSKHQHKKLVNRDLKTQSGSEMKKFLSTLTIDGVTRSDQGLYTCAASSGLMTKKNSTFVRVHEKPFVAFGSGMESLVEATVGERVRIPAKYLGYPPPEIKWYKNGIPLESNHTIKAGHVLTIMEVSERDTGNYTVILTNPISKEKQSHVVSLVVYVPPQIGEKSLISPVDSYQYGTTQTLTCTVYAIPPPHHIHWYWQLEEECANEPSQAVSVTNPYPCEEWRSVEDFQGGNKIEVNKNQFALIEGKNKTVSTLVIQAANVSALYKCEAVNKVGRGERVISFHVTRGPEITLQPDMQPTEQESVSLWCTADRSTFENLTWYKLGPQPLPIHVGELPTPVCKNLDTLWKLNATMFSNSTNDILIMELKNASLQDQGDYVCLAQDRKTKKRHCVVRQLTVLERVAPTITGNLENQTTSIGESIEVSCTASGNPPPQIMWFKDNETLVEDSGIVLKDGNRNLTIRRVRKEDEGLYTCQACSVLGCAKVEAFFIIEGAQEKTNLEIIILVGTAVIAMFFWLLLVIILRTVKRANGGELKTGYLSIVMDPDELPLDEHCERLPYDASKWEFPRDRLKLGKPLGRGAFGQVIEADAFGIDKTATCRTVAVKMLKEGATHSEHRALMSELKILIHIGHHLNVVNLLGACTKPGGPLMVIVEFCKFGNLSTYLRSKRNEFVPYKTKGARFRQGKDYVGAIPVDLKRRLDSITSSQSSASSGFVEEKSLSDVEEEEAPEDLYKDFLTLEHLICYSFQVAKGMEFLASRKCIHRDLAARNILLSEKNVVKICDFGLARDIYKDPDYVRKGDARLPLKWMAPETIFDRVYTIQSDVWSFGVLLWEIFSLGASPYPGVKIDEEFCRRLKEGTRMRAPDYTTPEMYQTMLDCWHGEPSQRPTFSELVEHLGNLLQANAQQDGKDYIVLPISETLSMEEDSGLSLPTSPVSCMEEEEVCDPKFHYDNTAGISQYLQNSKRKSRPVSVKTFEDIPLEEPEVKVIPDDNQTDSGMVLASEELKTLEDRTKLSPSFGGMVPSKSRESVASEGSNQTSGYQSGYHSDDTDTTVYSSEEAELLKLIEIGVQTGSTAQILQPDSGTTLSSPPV
Sequence of Hepatocyte growth factor receptor (Homo sapiens) (P08581 whole entry): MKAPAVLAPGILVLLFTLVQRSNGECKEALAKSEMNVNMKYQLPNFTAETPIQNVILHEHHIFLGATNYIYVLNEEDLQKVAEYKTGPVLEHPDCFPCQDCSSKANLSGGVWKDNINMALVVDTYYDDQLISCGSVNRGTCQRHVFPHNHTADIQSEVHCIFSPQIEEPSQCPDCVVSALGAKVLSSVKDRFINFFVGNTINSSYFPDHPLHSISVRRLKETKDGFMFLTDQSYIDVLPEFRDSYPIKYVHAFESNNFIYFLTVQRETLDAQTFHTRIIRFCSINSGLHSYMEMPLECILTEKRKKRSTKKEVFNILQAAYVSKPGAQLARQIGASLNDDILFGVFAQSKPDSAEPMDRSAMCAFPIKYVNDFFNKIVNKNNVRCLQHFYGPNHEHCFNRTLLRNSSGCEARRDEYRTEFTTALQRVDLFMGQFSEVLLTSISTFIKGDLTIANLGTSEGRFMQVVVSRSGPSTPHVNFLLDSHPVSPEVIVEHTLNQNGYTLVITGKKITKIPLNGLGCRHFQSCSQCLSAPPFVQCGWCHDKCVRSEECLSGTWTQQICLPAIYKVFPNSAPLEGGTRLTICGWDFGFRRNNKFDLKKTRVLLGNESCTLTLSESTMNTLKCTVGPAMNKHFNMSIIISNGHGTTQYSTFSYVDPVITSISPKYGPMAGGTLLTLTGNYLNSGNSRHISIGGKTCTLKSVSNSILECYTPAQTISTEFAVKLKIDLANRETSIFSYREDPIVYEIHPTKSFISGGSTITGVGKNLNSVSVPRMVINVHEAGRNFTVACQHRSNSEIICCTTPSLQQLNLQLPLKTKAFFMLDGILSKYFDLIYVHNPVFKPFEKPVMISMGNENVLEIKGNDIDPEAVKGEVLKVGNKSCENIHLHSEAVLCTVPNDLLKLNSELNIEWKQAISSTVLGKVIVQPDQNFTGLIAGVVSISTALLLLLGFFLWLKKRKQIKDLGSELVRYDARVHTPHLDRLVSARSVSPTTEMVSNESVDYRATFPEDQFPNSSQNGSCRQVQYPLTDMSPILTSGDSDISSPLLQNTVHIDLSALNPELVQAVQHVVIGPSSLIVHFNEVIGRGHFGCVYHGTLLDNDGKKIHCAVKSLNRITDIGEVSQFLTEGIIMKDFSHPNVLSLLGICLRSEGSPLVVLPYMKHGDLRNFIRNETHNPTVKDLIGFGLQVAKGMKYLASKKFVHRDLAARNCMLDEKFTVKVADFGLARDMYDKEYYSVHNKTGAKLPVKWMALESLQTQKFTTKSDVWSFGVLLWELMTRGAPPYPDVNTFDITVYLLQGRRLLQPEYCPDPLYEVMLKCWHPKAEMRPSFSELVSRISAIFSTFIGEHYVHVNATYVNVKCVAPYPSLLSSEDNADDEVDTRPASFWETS
Sequence of Receptor-type tyrosine-protein kinase FLT3 (Homo sapiens) (P36888 whole entry): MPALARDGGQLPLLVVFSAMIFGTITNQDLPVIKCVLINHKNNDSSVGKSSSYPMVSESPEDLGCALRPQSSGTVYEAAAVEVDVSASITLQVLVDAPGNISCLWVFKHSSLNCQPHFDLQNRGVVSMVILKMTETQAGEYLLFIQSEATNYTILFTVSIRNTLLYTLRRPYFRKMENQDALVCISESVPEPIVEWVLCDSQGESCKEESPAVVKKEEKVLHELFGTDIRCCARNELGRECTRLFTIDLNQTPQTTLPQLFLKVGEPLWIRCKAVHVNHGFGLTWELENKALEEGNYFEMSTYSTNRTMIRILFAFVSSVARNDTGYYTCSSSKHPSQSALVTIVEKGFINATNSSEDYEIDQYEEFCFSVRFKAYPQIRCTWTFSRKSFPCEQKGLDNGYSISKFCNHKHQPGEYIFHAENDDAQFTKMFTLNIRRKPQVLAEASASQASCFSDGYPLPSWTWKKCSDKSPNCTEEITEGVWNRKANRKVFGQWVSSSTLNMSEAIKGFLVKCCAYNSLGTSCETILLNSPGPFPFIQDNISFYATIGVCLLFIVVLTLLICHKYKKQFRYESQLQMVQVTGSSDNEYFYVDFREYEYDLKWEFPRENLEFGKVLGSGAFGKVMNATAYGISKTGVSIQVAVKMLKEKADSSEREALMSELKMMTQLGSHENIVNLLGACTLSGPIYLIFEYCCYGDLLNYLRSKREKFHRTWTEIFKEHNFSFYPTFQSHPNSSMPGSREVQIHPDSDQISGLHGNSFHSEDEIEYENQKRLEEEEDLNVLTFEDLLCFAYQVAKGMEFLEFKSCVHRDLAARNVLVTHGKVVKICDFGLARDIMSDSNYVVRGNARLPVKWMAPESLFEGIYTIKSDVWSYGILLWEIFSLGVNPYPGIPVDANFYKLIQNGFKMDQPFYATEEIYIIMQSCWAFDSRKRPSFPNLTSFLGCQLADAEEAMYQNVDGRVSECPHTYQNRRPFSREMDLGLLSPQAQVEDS
Sequence of RAC-alpha serine/threonine-protein kinase (Homo sapiens) (P31749 whole entry): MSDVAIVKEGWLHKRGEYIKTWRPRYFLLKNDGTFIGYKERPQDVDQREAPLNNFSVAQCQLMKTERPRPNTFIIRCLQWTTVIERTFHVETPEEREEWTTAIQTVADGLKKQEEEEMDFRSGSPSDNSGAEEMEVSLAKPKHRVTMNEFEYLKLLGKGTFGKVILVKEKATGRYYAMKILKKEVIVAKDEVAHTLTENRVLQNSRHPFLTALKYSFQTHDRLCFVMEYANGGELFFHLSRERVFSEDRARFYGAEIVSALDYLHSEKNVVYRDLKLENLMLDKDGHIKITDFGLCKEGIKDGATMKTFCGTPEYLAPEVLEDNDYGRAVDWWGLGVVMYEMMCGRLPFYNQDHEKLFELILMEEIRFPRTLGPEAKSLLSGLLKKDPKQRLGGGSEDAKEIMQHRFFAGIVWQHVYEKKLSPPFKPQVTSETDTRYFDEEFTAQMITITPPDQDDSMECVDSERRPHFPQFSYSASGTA

IC50 [1]	IC50 [2]	IC50 [3]	IC50 [4]	SMILES	other results
10.1 µM	33.4 µM	0.0467 µM	8.38 µM	Cc1ccc(NC(=O)Nc2ccc(Oc3ccnc(-c4ncc(C(F)(F)F)[nH]4)c3)cc2Cl)cc1C(F)(F)F	
3.77 µM	11.1 µM	0.0221 µM	6.52 µM	O=C(Nc1ccc(Cl)c(C(F)(F)F)c1)Nc1ccc(Oc2ccnc(-c3ncc(C(F)(F)F)[nH]3)c2)cc1Cl	
11.3 µM	15.7 µM	0.0692 µM	9.69 µM	O=C(Nc1ccc(Oc2ccnc(-c3ncc(C(F)(F)F)[nH]3)c2)cc1)Nc1ccc(F)c(Cl)c1	
76.6 µM	84 µM	0.12 µM	57.9 µM	Cc1cccc(Cl)c1NC(=O)Nc1ccc(Oc2ccnc(-c3ncc(C(F)(F)F)[nH]3)c2)cc1	
7.03 µM	14.2 µM	0.0359 µM	5.29 µM	O=C(Nc1ccc(Oc2ccnc(-c3ncc(C(F)(F)F)[nH]3)c2)cc1Cl)Nc1cc(C(F)(F)F)ccc1Cl	
10.7 µM	26.2 µM	0.0878 µM	11.7 µM	O=C(Nc1ccc(Oc2ccnc(-c3ncc(C(F)(F)F)[nH]3)c2)cc1)Nc1cccc(C(F)(F)F)c1	
7.18 µM	10.9 µM		6.23 µM	CNC(=O)c1cc(Oc2ccc(NC(=O)Nc3ccc(Cl)c(C(F)(F)F)c3)cc2)ccn1 [SORAFENIB]	
1.21 µM	13.2 µM	0.0106 µM	1.38 µM	O=C(Nc1ccc(Oc2ccnc(-c3ncc(C(F)(F)F)[nH]3)c2)cc1)Nc1ccc(Cl)c(C(F)(F)F)c1	inhibition [5]: 4.9%; inhibition [6]: 44.3%; inhibition [7]: 20.2%; inhibition [8]: 3.5%; inhibition [9]: 8.7%; inhibition [10]: 11.7%; inhibition [11]: 50.8%; inhibition [12]: 23.9%; inhibition [13]: 0%; inhibition [14]: 95.3%; inhibition [15]: 27.5%; inhibition [16]: 2.2%; inhibition [17]: 0%; inhibition [18]: 0.4%; inhibition [19]: 7.8%; inhibition [20]: 20.4%; inhibition [21]: 5.6%; inhibition [22]: 17.7%; inhibition [23]: 36.8%; inhibition [24]: 1.3%
95.4 µM	> 100 µM		> 100 µM	COc1ccc(NC(=O)Nc2ccc(Oc3ccnc(-c4ncc(C(F)(F)F)[nH]4)c3)cc2)cc1	
14.2 µM	23.2 µM	0.0648 µM	9.72 µM	O=C(Nc1cccc(C(F)(F)F)c1)Nc1ccc(Oc2ccnc(-c3ncc(C(F)(F)F)[nH]3)c2)cc1Cl	
38.7 µM	23.7 µM	0.0949 µM	36.2 µM	O=C(Nc1ccc(F)cc1)Nc1ccc(Oc2ccnc(-c3ncc(C(F)(F)F)[nH]3)c2)cc1	
44.8 µM	97.7 µM	0.148 µM	87.7 µM	Cc1cc(NC(=O)Nc2ccc(Oc3ccnc(-c4ncc(C(F)(F)F)[nH]4)c3)cc2)no1	
8.21 µM	17.7 µM	0.0777 µM	5.72 µM	O=C(Nc1ccc(F)c(C(F)(F)F)c1)Nc1ccc(Oc2ccnc(-c3ncc(C(F)(F)F)[nH]3)c2)cc1Cl	
63.2 µM	> 100 µM		92.4 µM	O=C(Nc1ccc(Oc2ccnc(-c3ncc(C(F)(F)F)[nH]3)c2)cc1)Nc1ccc2c(c1)OCO2	
25.4 µM	66.8 µM	0.0815 µM	44.6 µM	O=C(Nc1ccc(Oc2ccnc(-c3ncc(C(F)(F)F)[nH]3)c2)cc1)Nc1ccc(Br)cc1F	
7.83 µM	18.4 µM	0.0759 µM	6.84 µM	O=C(Nc1ccc(Oc2ccnc(-c3ncc(C(F)(F)F)[nH]3)c2)cc1)Nc1cc(C(F)(F)F)ccc1Cl	
> 100 µM	> 100 µM		> 100 µM	COc1cc(NC(=O)Nc2ccc(Oc3ccnc(-c4ncc(C(F)(F)F)[nH]4)c3)cc2Cl)cc(OC)c1OC	
1.77 µM	12.7 µM	0.0165 µM	2.49 µM	O=C(Nc1ccc(Cl)c(Cl)c1)Nc1ccc(Oc2ccnc(-c3ncc(C(F)(F)F)[nH]3)c2)cc1Cl	
2.03 µM	10.7 µM	0.0131 µM	3.06 µM	O=C(Nc1ccc(Oc2ccnc(-c3ncc(C(F)(F)F)[nH]3)c2)cc1)Nc1ccc(Cl)c(Cl)c1	

Source: ChEMBL document CHEMBL2046400, “Design, synthesis and antitumor activities of novel bis-aryl ureas derivatives as Raf kinase inhibitors” (Bioorg Med Chem, 2012)
